Results reported in ChEMBL document CHEMBL4184236, “Design, synthesis and biological evaluation of matrine derivatives as potential anticancer agents” (Bioorg Med Chem Lett, 2018).

Assays:
[1] = tested on: CNE-2; assay: Induction of cell cycle arrest in human CNE2 cells assessed as accumulation at G2/M phase at 30 uM incubated for 24 hrs by propidium iodide staining based flow cytometry (reference value: 19.8%); assay type: functional
[2] = tested on: CNE-2; assay: Induction of cell cycle arrest in human CNE2 cells assessed as accumulation at S phase at 10 uM incubated for 24 hrs by propidium iodide staining based flow cytometry (reference value: 10.3%); assay type: functional
[3] = tested on: CNE-2; assay: Anticancer activity against human CNE2 cells assessed as reduction in cell viability incubated for 48 hrs MTT assay; assay type: functional, cell-based; conditions: CNE-2, 48 h
Method in brief: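 MTT assay on human hepatocarcinoma SMMC-7721, lung carcinoma A549 and nasopharyngeal carcinoma CNE2 cells, with matrine as comparator and cisplatin as positive control. IC50 is the concentration that lowers optical density of treated cells by 50% versus untreated cells, given as the mean ± SD of three experiments.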

[4] = tested on: CNE-2; assay: Induction of apoptosis in human CNE2 cells assessed as viable cells level at 10 uM incubated for 24 hrs by Annexin V-FITC/PI dual staining based flow cytometry (reference value: 91.6%); assay type: functional
Method in brief: (§1)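 CNE2 and SMMC-7721 cells were treated for 24 h at 0, 5, 10 or 30 µM, or at 0, 10, 20 or 50 µM depending on compound. Cells were stained with Annexin V-FITC/propidium iodide and quantified by flow cytometry. Apoptotic cells were counted as AV+/PI− (lower right) plus AV+/PI+ (upper right) quadrants.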

[5] = tested on: SMMC-7721; assay: Induction of apoptosis in human SMMC7721 cells assessed as necrotic cells level at 10 uM incubated for 24 hrs by Annexin V-FITC/PI dual staining based flow cytometry (reference value: 2.47%); assay type: functional; method in brief: as §1
[6] = tested on: SMMC-7721; assay: Induction of cell cycle arrest in human SMMC7721 cells assessed as accumulation at G2/M phase at 10 uM incubated for 24 hrs by propidium iodide staining based flow cytometry (reference value: 18.4%); assay type: functional
[7] = tested on: SMMC-7721; assay: Induction of apoptosis in human SMMC7721 cells assessed as late apoptotic cells level at 10 uM incubated for 24 hrs by Annexin V-FITC/PI dual staining based flow cytometry (reference value: 0.88%); assay type: functional; method in brief: as §1
[8] = tested on: SMMC-7721; assay: Induction of apoptosis in human SMMC7721 cells assessed as necrotic cells level at 30 uM incubated for 24 hrs by Annexin V-FITC/PI dual staining based flow cytometry (reference value: 2.47%); assay type: functional; method in brief: as §1
[9] = tested on: CNE-2; assay: Induction of cell cycle arrest in human CNE2 cells assessed as accumulation at subG1 phase at 10 uM incubated for 24 hrs by propidium iodide staining based flow cytometry (reference value: 0.55%); assay type: functional
[10] = tested on: SMMC-7721; assay: Induction of apoptosis in human SMMC7721 cells assessed as viable cells level at 30 uM incubated for 24 hrs by Annexin V-FITC/PI dual staining based flow cytometry (reference value: 95.3%); assay type: functional; method in brief: as §1
[11] = tested on: SMMC-7721; assay: Induction of cell cycle arrest in human SMMC7721 cells assessed as accumulation at G0-G1 phase at 10 uM incubated for 24 hrs by propidium iodide staining based flow cytometry (reference value: 64.1%); assay type: functional
[12] = tested on: CNE-2; assay: Induction of apoptosis in human CNE2 cells assessed as late apoptotic cells level at 5 uM incubated for 24 hrs by Annexin V-FITC/PI dual staining based flow cytometry (reference value: 1.37%); assay type: functional; method in brief: as §1
[13] = tested on: CNE-2; assay: Induction of cell cycle arrest in human CNE2 cells assessed as accumulation at G0-G1 phase at 30 uM incubated for 24 hrs by propidium iodide staining based flow cytometry (reference value: 69.3%); assay type: functional
[14] = tested on: CNE-2; assay: Induction of cell cycle arrest in human CNE2 cells assessed as accumulation at G2/M phase at 5 uM incubated for 24 hrs by propidium iodide staining based flow cytometry (reference value: 19.8%); assay type: functional
[15] = tested on: SMMC-7721; assay: Induction of apoptosis in human SMMC7721 cells assessed as early apoptotic cells level at 10 uM incubated for 24 hrs by Annexin V-FITC/PI dual staining based flow cytometry (reference value: 1.36%); assay type: functional; method in brief: as §1
[16] = tested on: SMMC-7721; assay: Induction of cell cycle arrest in human SMMC7721 cells assessed as accumulation at S phase at 5 uM incubated for 24 hrs by propidium iodide staining based flow cytometry (reference value: 17.2%); assay type: functional
[17] = tested on: CNE-2; assay: Induction of apoptosis in human CNE2 cells assessed as early apoptotic cells level at 5 uM incubated for 24 hrs by Annexin V-FITC/PI dual staining based flow cytometry (reference value: 3.56%); assay type: functional; method in brief: as §1
[18] = tested on: SMMC-7721; assay: Induction of apoptosis in human SMMC7721 cells assessed as late apoptotic cells level at 30 uM incubated for 24 hrs by Annexin V-FITC/PI dual staining based flow cytometry (reference value: 0.88%); assay type: functional; method in brief: as §1
[19] = tested on: CNE-2; assay: Induction of apoptosis in human CNE2 cells assessed as viable cells level at 5 uM incubated for 24 hrs by Annexin V-FITC/PI dual staining based flow cytometry (reference value: 91.6%); assay type: functional; method in brief: as §1
[20] = tested on: SMMC-7721; assay: Induction of cell cycle arrest in human SMMC7721 cells assessed as accumulation at S phase at 30 uM incubated for 24 hrs by propidium iodide staining based flow cytometry (reference value: 17.2%); assay type: functional
[21] = tested on: SMMC-7721; assay: Induction of apoptosis in human SMMC7721 cells assessed as necrotic cells level at 5 uM incubated for 24 hrs by Annexin V-FITC/PI dual staining based flow cytometry (reference value: 2.47%); assay type: functional; method in brief: as §1
[22] = tested on: SMMC-7721; assay: Induction of cell cycle arrest in human SMMC7721 cells assessed as accumulation at G2/M phase at 30 uM incubated for 24 hrs by propidium iodide staining based flow cytometry (reference value: 18.4%); assay type: functional
[23] = tested on: CNE-2; assay: Induction of apoptosis in human CNE2 cells assessed as necrotic cells level at 5 uM incubated for 24 hrs by Annexin V-FITC/PI dual staining based flow cytometry (reference value: 3.43%); assay type: functional; method in brief: as §1
[24] = tested on: CNE-2; assay: Induction of cell cycle arrest in human CNE2 cells assessed as accumulation at subG1 phase at 5 uM incubated for 24 hrs by propidium iodide staining based flow cytometry (reference value: 0.55%); assay type: functional
[25] = tested on: CNE-2; assay: Induction of apoptosis in human CNE2 cells assessed as necrotic cells level at 10 uM incubated for 24 hrs by Annexin V-FITC/PI dual staining based flow cytometry (reference value: 3.43%); assay type: functional; method in brief: as §1
[26] = tested on: SMMC-7721; assay: Induction of cell cycle arrest in human SMMC7721 cells assessed as accumulation at G0-G1 phase at 30 uM incubated for 24 hrs by propidium iodide staining based flow cytometry (reference value: 64.1%); assay type: functional
[27] = tested on: SMMC-7721; assay: Induction of apoptosis in human SMMC7721 cells assessed as viable cells level at 10 uM incubated for 24 hrs by Annexin V-FITC/PI dual staining based flow cytometry (reference value: 95.3%); assay type: functional; method in brief: as §1
[28] = tested on: SMMC-7721; assay: Induction of cell cycle arrest in human SMMC7721 cells assessed as accumulation at G0-G1 phase at 5 uM incubated for 24 hrs by propidium iodide staining based flow cytometry (reference value: 64.1%); assay type: functional
[29] = tested on: CNE-2; assay: Induction of apoptosis in human CNE2 cells assessed as viable cells level at 30 uM incubated for 24 hrs by Annexin V-FITC/PI dual staining based flow cytometry (reference value: 91.6%); assay type: functional; method in brief: as §1
[30] = tested on: SMMC-7721; assay: Induction of apoptosis in human SMMC7721 cells assessed as early apoptotic cells level at 5 uM incubated for 24 hrs by Annexin V-FITC/PI dual staining based flow cytometry (reference value: 1.36%); assay type: functional; method in brief: as §1

`COc1cc(Cn2cccc2/C=C2\CC[C@@H]3[C@H]4CCCN5CCC[C@@H](CN3C2=O)[C@@H]45)cc(OC)c1` was tested, and the Activity [1] was 81.1%, the Activity [2] was 2.43% and the IC50 [3] was 3.55 µM. It also gave an Activity [4] of 60.7%, an Activity [5] of 6.65% and an Activity [6] of 78.9%. For the same molecule, the Activity [7] was 18.5%, the Activity [8] was 3.67% and the Activity [9] was 4.35%. It also gave an Activity [10] of 46.3%, an Activity [11] of 5.61% and an Activity [12] of 3.17%. For the same molecule, the Activity [13] was 9.89%, the Activity [14] was 29.5% and the Activity [15] was 42%. For the same molecule, the Activity [16] was 7.92%, the Activity [17] was 8.79% and the Activity [18] was 17%. For the same molecule, the Activity [19] was 85.5%, the Activity [20] was 9.28% and the Activity [21] was 4.04%. For the same molecule, the Activity [22] was 79.1%, the Activity [23] was 2.58% and the Activity [24] was 5.06%. The Activity [25] was 5.22%, the Activity [26] was 8.58% and the Activity [27] was 32.8%. It also gave an Activity [28] of 63%, an Activity [29] of 43% and an Activity [30] of 13.8%.
